Shown are actives, neighbours in structure and some others; about 1.8% of the full set was active somewhere.
Scp1 inh: Scp-1 phosphatase inhibitors, primary screen, biochemical, colorimetric, uHTS | Carboxy-terminal domain RNA polymerase II polypeptide A small phosphatase 1 (Homo … | Recombinant Scp1, phosphopeptide, malachite green phosphate absorbance | inhibition, % at 20 µM | 0.88% of 340,000 active;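 active means inhibition above about 50% at 20 µM, limit read from the data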
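Test system: SCP-1 phosphatase catalytic domain, residues 76-261 | Compound dosing: One concentration, 20 µM, with 1.0% DMSO | Schedule: 45 min room-temperature reaction, 5 min colour, 30 min stabiliser | Detection: Absorbance at 630 nm | Read-out basis: % inhibition of SCP-1 phosphate liberation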
LMPTP block: LMPTP phosphatase inhibitors, primary screen, biochemical, fluorescence intensity, uHTS | recombinant LMPTP-A, OMFP fluorogenic substrate | inhibition, % at 20 µM | 0.22% of 360,000 active | Low molecular weight phosphotyrosine protein phosphatase (Homo sapiens), P24666;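 active means compounds that cut the enzyme signal by at least half of the control window in the single-dose screen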
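material = LMPTP-A | quantity = 0.625 nM enzyme | reagent = OMFP substrate, 400 µM final | buffer or medium = Bis-Tris pH 6.0, DTT, detergent | detection = endpoint fluorescence intensity from OMFP dephosphorylation | dosing = single 20 µM dose | read-out basis = % inhibition relative to no-enzyme and uninhibited control wells | control set = no-enzyme and uninhibited controls | timing = 50 min at room temperature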
DNMT1 block: human DNMT1 methyltransferase inhibitors, primary screen, biochemical, molecular beacon, fluorescence, HinP1I cleavage, uHTS. DNA (cytosine-5)-methyltransferase 1 (Homo sapiens), P26358. inhibition (reported as % activation of signal), % at 10 µM. 0.83% of 360,000 active; in the data active means inhibition above about 50%
STEP inh: STEP phosphatase inhibitors, primary screen, biochemical, fluorescence intensity, uHTS; Tyrosine-protein phosphatase non-receptor type 5 (Homo sapiens), P54829; recombinant STEP, OMFP fluorogenic substrate; inhibition, % at 20 µM; 0.25% of 360,000 active; AID 588621, 2011;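 active means inhibition at 20 µM, scaled per plate between control wells, above about 37%, limit read from the data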
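Material: STEP (striatal-enriched tyrosine phosphatase) enzyme, cell-free | Medium: 50 mM Bis-Tris pH 6.0 with 2.5 mM DTT and 0.005% Tween 20 | Read-out: Percent inhibition scaled to no-enzyme and uninhibited-enzyme controls, plate-pattern corrected | Signal: Fluorescence read at 480 nm ex / 540 nm em | Times: 20 min reaction, room temperature, in the dark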
HKDC1 inh: HKDC1 hexokinase inhibitors, primary screen, biochemical, fluorescence, uHTS. Q2TB90. recombinant HKDC1, G6PDH/diaphorase resazurin coupled fluorescence. inhibition, % at 20 µM. 0.16% of 340,000 active. AID 493160, 2011;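 active means inhibition above about 35% when tested at 20 µM, limit read from the data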
Target sequence (Q2TB90 whole entry, looked up): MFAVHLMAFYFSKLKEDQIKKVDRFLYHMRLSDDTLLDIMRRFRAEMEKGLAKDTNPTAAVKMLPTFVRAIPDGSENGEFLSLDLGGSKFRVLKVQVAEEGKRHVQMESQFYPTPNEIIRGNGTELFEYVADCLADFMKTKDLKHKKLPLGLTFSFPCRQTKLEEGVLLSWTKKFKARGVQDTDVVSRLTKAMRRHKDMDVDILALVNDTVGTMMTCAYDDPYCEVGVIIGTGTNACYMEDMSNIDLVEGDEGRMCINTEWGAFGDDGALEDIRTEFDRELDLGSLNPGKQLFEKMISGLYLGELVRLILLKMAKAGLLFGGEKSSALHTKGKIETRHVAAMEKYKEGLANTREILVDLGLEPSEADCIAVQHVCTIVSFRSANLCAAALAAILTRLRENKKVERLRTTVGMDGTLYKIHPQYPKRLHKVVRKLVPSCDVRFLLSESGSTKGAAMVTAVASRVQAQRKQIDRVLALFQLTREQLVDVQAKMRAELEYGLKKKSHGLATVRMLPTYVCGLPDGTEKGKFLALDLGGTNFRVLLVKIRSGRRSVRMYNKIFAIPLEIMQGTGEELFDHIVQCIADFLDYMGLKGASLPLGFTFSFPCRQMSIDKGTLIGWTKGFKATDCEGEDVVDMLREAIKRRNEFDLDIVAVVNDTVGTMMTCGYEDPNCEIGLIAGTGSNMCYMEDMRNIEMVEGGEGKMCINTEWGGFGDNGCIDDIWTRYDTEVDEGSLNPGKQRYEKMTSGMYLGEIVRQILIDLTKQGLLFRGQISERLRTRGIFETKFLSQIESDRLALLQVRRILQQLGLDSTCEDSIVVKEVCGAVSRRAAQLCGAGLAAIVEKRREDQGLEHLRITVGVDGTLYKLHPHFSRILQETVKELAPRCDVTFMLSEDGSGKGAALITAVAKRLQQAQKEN
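Material: recombinant HKDC1 hexokinase; Amount: HKDC1 at 5 µg/mL; Medium: Tris pH 8.0 buffer with MgCl2, Tween-20, BSA, BME; Schedule: 90 min reaction incubation at room temperature, dark; Technique: coupled resazurin fluorescence, excitation 525 nm, emission 613 nm.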
SUMO1 PPI mod: modulators of SUMO1 protein-protein interactions, primary screen, biochemical, uHTS. Small ubiquitin-related modifier 1 (Homo sapiens), P63165. SUMO1 binding to a labelled peptide, TR-FRET, 1 h. inhibition, % at 20 µM. 0.33% of 360,000 active; in the data active means inhibition above about 37%
Hits are given with their value; i = inactive; nt = no result given.

SMILES	Scp1 inh	LMPTP block	DNMT1 block	STEP inh	HKDC1 inh	SUMO1 PPI mod
COc1ccc(NC(=O)c2ccc(-n3cnnn3)cc2)c([N+](=O)[O-])c1	i	i	i	i	i	i
NC(=O)c1nsc(C(=O)N(c2ccccc2)C(C(=O)NCc2ccc(F)cc2)c2ccco2)c1N (stereo not drawn)	i	i	i	i	i	i
O=C1c2ccccc2C(=O)N1/N=C/c1ccc(O)c(O)c1O	i	68.0	i	i	i	i
CCn1cc(C(=O)O)c(=O)c2cc(F)c(N3CCN(C(=S)NC(=O)c4ccc(OC)cc4)CC3)cc21	i	67.3	i	i	i	i
CCOc1cc(CNc2ccc(O)cc2)ccc1OCc1ccc(Cl)cc1Cl	i	i	79.9	i	i	51.8
CC1=C(C#N)C(=O)NC(=O)/C1=C\c1ccc(-c2ccc(C)cc2[N+](=O)[O-])o1	i	i	i	i	i	i
COc1ccc(Nc2ccc(C(F)(F)F)cc2[N+](=O)[O-])cn1	i	i	i	i	i	i
CCCn1c(/N=C/c2ccccc2O)nc2ccccc21	i	i	i	i	i	i
Cc1c(C(=O)N2CCN(c3ncccn3)CC2)oc2c(Cl)cccc12	i	i	i	i	i	i
Cc1ccc(NC(=O)CCS(=O)(=O)c2cc3[nH]c(=O)c(=O)[nH]c3cc2C)cc1	i	i	i	i	i	i
CCn1cc(C(=O)O)c(=O)c2cc(F)c(N3CCN(S(=O)(=O)c4ccc5c(c4)OCCO5)CC3)cc21	i	61.7	i	i	i	i
O=C1/C(=C/c2ccco2)SC(=S)N1c1cccnc1	87	75	99	79	i	107
Cn1c(SCc2cccc(Cl)c2)nc(C(F)(F)F)cc1=O	i	i	i	i	i	i
CN(C)c1ccc(NC(=S)NC(=O)/C=C/c2ccc(Cl)cc2)cc1	i	i	i	i	i	i
CCOC(=O)c1cc(-c2ccc(/C=C3/C(=O)NC(=O)C(C#N)=C3C)o2)ccc1Cl	81	i	i	i	i	i
CC(=O)c1ccc(NC(=O)c2ccc(NC(=O)c3ccco3)cc2)cc1	i	72	i	86	i	i
CCn1cc(C(=O)O)c(=O)c2cnc(N3CCN(C(=S)Nc4ccccc4Cl)CC3)nc21	i	51.4	i	i	i	i
Cc1cc(C)cc(OCC(=O)N/N=C/c2ccco2)c1	i	i	i	i	i	i
O=C(Nc1cc(C(=O)Nc2ccccc2C(=O)O)cc(C(=O)Nc2ccccc2C(=O)O)c1)c1ccccc1	i	i	i	i	i	42
Cc1ccc(-c2nnc(-c3ccc4c(c3)OCO4)o2)cc1	i	i	i	i	i	68
CCCOc1ccc(-c2nn(-c3ccccc3)cc2/C=C2\SC(N)=NC2=O)cc1	i	i	55	i	i	i
CN=C(Nc1cccnc1)c1ccccc1	i	i	i	i	i	i
CC(C)C(=O)N(c1cc2sc(=O)oc2c2ccccc12)S(=O)(=O)c1cccs1	i	i	i	i	45.0	i
Cc1c(C(=O)NC2CCCCC2C)oc2ccccc12 (stereo not drawn)	i	i	i	i	i	i
O=C(Cn1cnc2cc([N+](=O)[O-])ccc2c1=O)Nc1ccc(N2CCOCC2)cc1	i	i	i	i	i	i
SMILES	Scp1 inh	LMPTP block	DNMT1 block	STEP inh	HKDC1 inh	SUMO1 PPI mod
COc1cc2nc(CN3CCN(S(=O)(=O)c4ccccc4)CC3)[nH]c(=O)c2cc1OC	i	i	i	i	i	i
CC(=O)Nc1ccc(C(=O)Nc2cccc(-c3cnc4ccccc4n3)c2)cc1	i	i	i	i	i	49
CCOc1ccccc1CNc1ccc(O)cc1	i	i	i	i	i	69.1
Cc1nnc(N=c2ssnc2Cl)o1	i	55	i	i	i	i
C/C(Cc1ccccc1)=N\NC(=O)CNC(=O)COc1ccccc1	i	i	i	i	i	i
CCn1cc(C(=O)O)c(=O)c2cc(F)c(N3CCN(C(=S)NC(=O)c4ccc(Br)cc4)CC3)cc21	i	60.8	i	i	i	i
Nc1cc(C(=O)O)c(N)c2c1C(=O)c1ccccc1C2=O	81.7	i	i	i	i	i
O=C(Nc1ccccc1Cl)NC1(C(=O)NCC2CCCO2)CCCCC1 (stereo not drawn)	i	i	i	i	i	i
NN1C(=O)/C(=C\c2ccco2)SC1=S	i	i	52	i	i	i
CC(C)OCP(=O)(c1ccccc1)c1ccccc1	i	i	i	i	i	51
Cc1ccccc1CSCC(=O)NCCSc1ccccn1	i	i	i	i	i	49
COc1ccc(S(N)(=O)=O)cc1C(=O)NNC(=O)c1cccc(S(=O)(=O)N2CCOCC2)c1	i	i	i	i	i	i
C[C@H](NC(=O)c1ccco1)C(=O)NCc1cccs1	i	i	i	i	i	i
O=C(CCC1CC(=O)Nc2ccccc21)NCc1ccccc1 (stereo not drawn)	i	i	i	i	i	i
CC(C)c1ccc(-c2nn(-c3ccccc3)cc2C2C(C#N)=C(N)OC3=C2C(=O)CC(C)(C)C3)cc1 (stereo not drawn)	i	i	i	i	i	i
NC(=O)c1c(NC(=O)Cn2nc(C(=O)O)c3ccccc3c2=O)sc2c1CCC2	i	i	i	i	i	66
O=C(CCNS(=O)(=O)c1ccc(Br)cc1)NC1CCCCC1	i	i	i	i	i	i
COc1cc(CC(NC(C)=O)C(=O)NC2CCN(c3nc(C)cc(C)c3C#N)CC2)cc(OC)c1 (stereo not drawn)	i	i	i	i	i	41.7
CN(c1ccccc1)S(=O)(=O)c1cccc(NS(=O)(=O)c2ccc(/C=C/C(=O)O)cc2)c1	i	i	i	i	i	i
COc1ccccc1-c1c(C#N)c(N)nc2c1CCc1ccccc1-2	i	i	i	i	i	36.3
CCOc1ccc(/C=C2\CCCc3c2nc2ccccc2c3C(=O)O)cc1OC	nt	i	78	i	nt	i
COc1ccc(OC)c(/C=c2\sc3nc(-c4cccs4)nn3c2=O)c1	i	i	i	i	i	i
